The target of test [1] is T1, Hepatitis C virus serine protease, NS3/NS4A (Hepatitis C virus) (UniProt D2K2A8+A3EZI9). Description: Inhibitory concentration against hepatitis C virus NS3/4A protease on 18 h pre-incubation in chromogenic assay. The test is classed as protein-complex assay. The arrangement: concentration or dose not given beside the values. Particulars: Hepacivirus hominis; concentration not given here. The gist of the method: (§1)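 Chromogenic read-out with the NS3 protease domain at 0.56 µM and synthetic 18-mer NS4A cofactor peptide at 0.8 µM. Substrate was Ac-E-D-V-V-P-C-pNO2 anilide at 1.5 mM (Km 1.85 mM). Compound was pre-incubated with enzyme for 2, 4 or 18 h before substrate addition.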

Test [2] deals with T1, Hepatitis C virus serine protease, NS3/NS4A (Hepatitis C virus). The test can be described thus: Compound was tested for inhibition of hepatitis C virus NS3/4A protease at 100 uM 2 hr pre-incubation in chromogenic assay. To be noted: Hepacivirus hominis. The test is classed as protein-complex assay.
For test [3], the target named is T2, Hepatitis C virus serine protease, NS3/NS4A (Hepatitis C virus, UniProt A3EZI9+D2K2A8). The test can be described thus: Inhibitory concentration against hepatitis C virus NS3/4A protease on 4 hr pre-incubation in fluorogenic assay. The test is classed as protein-complex assay, Hepacivirus hominis. The gist of the method:
(§2)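 Fluorogenic assay with full-length NS3/4A protein at 20 nM (NS3:4A 1:1). Substrate was Abz-E-D-V-V-P-C-S-M-S-(3-NO2)-Y-H at 25 µM (Km 5 µM). Compound was pre-incubated with enzyme for 4 or 18 h before substrate addition.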

Test [4] addresses T2, Hepatitis C virus serine protease, NS3/NS4A. Description: Inhibitory concentration against hepatitis C virus NS3/4A protease on 18 hr preincubation in chromogenic assay. The test is classed as protein-complex assay, Hepacivirus hominis. Put shortly: as §1
The target is the same in test [5]. The test can be described thus: Inhibitory concentration against hepatitis C virus NS3/4A protease on 4 hr pre-incubation in chromogenic assay. In kind it is protein-complex assay, Hepacivirus hominis. The gist of the method:
as §1

Test [6] has the same target. The test can be described thus: Inhibitory concentration against hepatitis C virus NS3/4A protease on 18 h pre-incubation in fluorogenic assay. The test is classed as protein-complex assay, Hepacivirus hominis. Put shortly: as §2
Test [7] has the same target. The test can be described thus: Inhibitory concentration against hepatitis C virus NS3/4A protease on 2 hr pre-incubation in chromogenic assay. In kind it is protein-complex assay, Hepacivirus hominis. Put shortly:
as §1

Residues, ends and D or L forms follow the SMILES beside them. *: point of attachment. X1 = CCC1C(=O)N(S(C)(=O)=O)[C@H]2CCN(*)[C@H]12

T2 sequence (D2K2A8 whole entry): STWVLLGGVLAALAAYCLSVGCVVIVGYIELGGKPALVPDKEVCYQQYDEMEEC
T2 sequence (A3EZI9 whole entry): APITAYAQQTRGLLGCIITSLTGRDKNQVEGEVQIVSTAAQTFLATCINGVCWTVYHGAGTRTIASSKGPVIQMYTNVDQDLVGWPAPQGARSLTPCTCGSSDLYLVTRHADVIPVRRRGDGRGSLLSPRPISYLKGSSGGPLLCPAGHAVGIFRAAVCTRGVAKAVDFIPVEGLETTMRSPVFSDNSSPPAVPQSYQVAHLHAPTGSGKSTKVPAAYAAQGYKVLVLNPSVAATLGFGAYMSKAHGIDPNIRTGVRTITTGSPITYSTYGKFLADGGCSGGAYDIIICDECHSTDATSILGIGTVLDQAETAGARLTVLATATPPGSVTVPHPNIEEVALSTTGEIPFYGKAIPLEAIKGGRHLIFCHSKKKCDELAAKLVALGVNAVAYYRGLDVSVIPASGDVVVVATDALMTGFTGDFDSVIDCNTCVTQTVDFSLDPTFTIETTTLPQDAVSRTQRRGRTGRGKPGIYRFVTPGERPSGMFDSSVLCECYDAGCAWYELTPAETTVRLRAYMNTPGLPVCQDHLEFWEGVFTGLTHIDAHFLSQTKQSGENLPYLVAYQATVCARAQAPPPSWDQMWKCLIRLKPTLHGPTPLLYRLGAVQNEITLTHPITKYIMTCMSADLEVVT

In the case of `CCC1C(=O)N(S(C)(=O)=O)[C@H]2CCN(C(=O)[C@@H](NC(=O)[C@@H](NC(=O)[C@H](CC(=O)O)NC(C)=O)C(C)C)C(C)C)[C@H]12` (stereo partly specified), the inhibition is 94% in test [1] and 68% in test [2].
Take `CC[C@@H]1C(=O)N(C(C)=O)[C@H]2CCN(C(=O)[C@@H](NC(=O)OC(C)(C)C)C(C)C)[C@H]12`: the IC50 came out at 193 µM in test [3], 45 µM in test [4], 88 µM in test [5] and 194 µM in test [6].
As to `CCC1C(=O)N(S(C)(=O)=O)[C@H]2CCN(C(=O)[C@@H](N)C(C)C)[C@H]12` (stereo partly specified), the results for the inhibition in test [1] and in test [2] were 41% and 11%, respectively.
In the same order, the values of `CCC1C(=O)N(S(C)(=O)=O)[C@H]2CCN(C(=O)CNC(=O)[C@@H](NC(=O)[C@H](CC(=O)O)NC(=O)[C@H](CCC(=O)O)NC(C)=O)C(C)C)[C@H]12` (stereo partly specified) (Ac-EDVG-X1) are 24% and 10%.
`CC[C@@H]1C(=O)N(S(C)(=O)=O)[C@H]2CCN(C(=O)[C@@H](NC(=O)OC(C)(C)C)C(C)C)[C@H]12`: the IC50 in test [4] came out at 22 µM; in test [5], 30 µM.
In the case of `CC[C@H]1C(=O)N(S(C)(=O)=O)[C@H]2CCN(C(=O)[C@@H](NC(=O)OC(C)(C)C)C(C)C)[C@H]12`, the IC50 turned out to be 341 µM in test [3], 28 µM in test [4], 99 µM in test [5] and 172 µM in test [6].
Regarding `CCC1C(=O)N(S(C)(=O)=O)[C@H]2CCN(C(=O)C(NC(=O)[C@@H](NC(=O)[C@H](CC(=O)O)NC(=O)[C@H](CCC(=O)O)NC(C)=O)C(C)C)C(C)C)[C@H]12` (single isomer, unassigned), the inhibition in test [1] is 85%; in test [2], 24%.
For the molecule `CC[C@H]1C(=O)N(C(C)=O)[C@H]2CCN(C(=O)[C@@H](NC(=O)OC(C)(C)C)C(C)C)[C@H]12`, the IC50 in test [3] is 216 µM; in test [4] it was 147 µM; in test [5], more than 400 µM; in test [6], 447 µM.
As to `CCC1C(=O)N(S(C)(=O)=O)[C@H]2CCN(C(=O)[C@@H](NC(=O)[C@@H](NC(C)=O)C(C)C)C(C)C)[C@H]12` (stereo partly specified), the inhibition in test [1] was 45%; in test [2] it was 21%.
In the case of `CCC1C(=O)N(S(C)(=O)=O)[C@H]2CCN(C(=O)[C@@H](NC(=O)OC(C)(C)C)C(C)C)C12` (single isomer, unassigned), the IC50 was 182 µM in test [3], 27 µM in test [4], 62 µM in test [5] and 140 µM in test [6]. Further, the inhibition in test [2] amounted to 52%.
Turning to `CCC1C(=O)N(S(C)(=O)=O)[C@H]2CCN(C(=O)[C@@H](NC(=O)[C@@H](NC(=O)[C@H](CC(=O)O)NC(=O)[C@H](CCC(=O)O)NC(C)=O)C(C)C)C(C)C)[C@H]12` (stereo partly specified) (Ac-EDVV-X1), the IC50 in test [3] was more than 400 µM; in test [4], 19 µM; in test [5], 69 µM; in test [7], 69 µM; in test [6], 284 µM.
For `CCC1C(=O)N(S(C)(=O)=O)[C@H]2CCN(C(=O)[C@@H]3CCCN3C(=O)[C@@H](NC(=O)[C@H](CC(=O)O)NC(=O)[C@H](CCC(=O)O)NC(C)=O)C(C)C)[C@H]12` (stereo partly specified) (Ac-EDVP-X1), the inhibition turned out to be 11% in test [1] and 5% in test [2].

Usually inhibition stands for the drop in the measured response relative to a control, in per cent. What is called IC50 is the midpoint of a concentration-inhibition curve.

These data come from ChEMBL document CHEMBL1134977, “Design and synthesis of ethyl pyrrolidine-5,5-trans-lactams as inhibitors of hepatitis C virus NS3/4A protease” (Bioorg Med Chem Lett, 2002).
